Data set [1] has as its system CFBE41o-. Briefly: Induction of autophagy in human CFBE41o- cells harbouring CFTR F508del mutant assessed as increase in number of autophagic vacuoles at 5 uM incubated for 24 hrs by confocal microscopy based analysis. Format: functional, cell-based. Put shortly: (§1)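 CFBE41o– F508del/HS-YFP cells (50,000/well) were treated 24 h with compound (5 μM), VX-809 (1 μM) or DMSO. SAR405 (2 μM) and torin1 (20 nM) were added near the end of incubation. Cells were then loaded with 50 μM MDC in PBS for 10 min at 37 °C, washed, and imaged. MDC spot number was normalized to control. n = 3; ANOVA with Dunnett test.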

In data set [2] the test system is CFBE41o-. Nature of the data set: Antiproliferative activity against human CFBE41o- cells harbouring CFTR F508del mutant/HS-YFP at 5 uM incubated for 48 hrs. Format: toxicity, cell-based. A digest of the protocol: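 Cells plated at 5000/well and treated after 6 h with compound (5 μM) or DMSO. Cell-covered area was followed by the YFP signal over 48 h on a high-content imager. Means ± SEM, n = 6. Three independent experiments; ANOVA with Dunnett test.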

Data set [3] is described as follows: Aggregation property of the compound in PBS buffer at pH 7.5 by 1D 1H-NMR analysis. Format: physicochemical. A digest of the protocol:
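Solubility by 1H 1D NMR and aggregation by WaterLOGSY at 298 K in PBS pH 7.5 with 1 μM ZnCl2, 1 mM DTT, 10% D2O, 1% DMSO-d6. Theoretical concentrations 20, 50 and 100 μM, with 200 μM 4-trifluoromethyl benzoic acid as internal reference. WaterLOGSY: mixing time 1.7 s, relaxation delay 2 s, 256 scans.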

Data set [4] concerns CFBE41o-. Nature of the data set: Induction of apoptosis in human CFBE41o- cells assessed as increase in apoptosis at 100 uM incubated for 24 hrs by Hoechst 33342 and propidium iodide staining based analysis. Format: toxicity, cell-based. Put shortly: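 Cells were plated at 10,000/well and treated after 6 h with compound (5, 20, 100 μM), VX-809 (1 μM), MG132 (50 μM) or DMSO for 24 h. Hoechst 33342 counted total nuclei and propidium iodide counted apoptotic nuclei, by high-content imaging. Means ± SEM; ANOVA with Dunnett test.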

The subject of data set [5] is CFBE41o-. Nature of the data set: Induction of autophagy in human CFBE41o- cells harbouring CFTR F508del mutant assessed as increase in number of autophagic vacuoles at 2 uM incubated for 3 hrs by confocal microscopy based analysis. Format: functional, cell-based. Put shortly:
as §1

Data set [6] has as its system Cystic fibrosis transmembrane conductance regulator (Homo sapiens), P13569 [F508del]. Briefly: Corrector activity at CFTR F508del mutant in human CFBE41o- cells assessed as appearance of CFTR mutant forms at 5 uM incubated for 24 hrs in presence of MG-132 by Western blot analysis. Format: cell-based. Put shortly:
(§2)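 Confluent CFBE41o– F508del cells were treated 24 h, with MG-132 (10 μM) or DMSO in the last 4 h. Lysate (600 μg protein) was immunoprecipitated with rabbit anti-CFTR (2 μg, 1 h RT) and protein A/G beads, then eluted reducing. Samples ran on 4–15% gradient SDS-PAGE and were western blotted. Bands were read by chemiluminescence, with densitometry of ubiquitylated CFTR.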

Data set [7] shares this test system. Nature of the data set: Corrector activity at CFTR F508del mutant in human CFBE41o- cells transfected with RNF5 siRNA assessed as increase in CFTR mutant activity at 5 uM incubated for 24 hrs in presence of VX-661/VX-445. Format: cell-based. A digest of the protocol:
(§3)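 CFBE41o– F508del/HS-YFP cells were reverse-transfected with 50 nM (final) NT or RNF5 siRNA using lipofectamine 2000. Medium was changed next day, then compounds were given for 24 h at 37 °C. Readout was the YFP iodide-influx assay after forskolin (20 μM) plus VX-770 (1 μM) stimulation.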

Data set [8] has the same test system. Briefly: Corrector activity at CFTR F508del mutant in human CFBE41o- cells assessed as increase in CFTR mutant activity at 5 uM in presence of VX-809 incubated for 24 hrs. Format: cell-based. Put shortly: (§4)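 CFBE41o– cells stably expressing F508del-CFTR and HS-YFP were treated 24 h after seeding; DMSO and VX-809 (1 μM) served as controls. Cells were stimulated 25 min with forskolin (20 μM) plus VX-770 (1 μM). YFP was read for 2 s before and 12 s after iodide injection. Initial slope came from an exponential fit of the final 11 s. Three independent experiments.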

Data set [9] has the same test system. Nature of the data set: Corrector activity at CFTR F508del mutant in human CFBE41o- cells assessed as decrease in accumulation of ubiquitylated CFTR at 5 uM incubated for 24 hrs in presence of VX-661/VX-445 by Western blot analysis. Format: cell-based. Put shortly: as §2
Data set [10] has the same test system. Briefly: Corrector activity at CFTR F508del mutant in human CFBE41o- cells assessed as rescue of CFTR mutant at 5 uM incubated for 24 hrs in presence of VX661/VX-445 by Western blot analysis. Format: cell-based.
For data set [11] the test system is unchanged. Briefly: Corrector activity at CFTR F508del mutant in human CFBE41o- cells assessed as increase in CFTR mutant activity at 5 uM in presence of VX-445 incubated for 24 hrs. Format: cell-based. A digest of the protocol: as §4
Data set [12] shares this test system. Nature of the data set: Corrector activity at CFTR F508del mutant in human CFBE41o- cells transfected with NT siRNA assessed as increase in CFTR mutant activity at 5 uM incubated for 24 hrs in presence of VX-661/VX-445. Format: cell-based. Put shortly: as §3
In data set [13] the target is Cystic fibrosis transmembrane conductance regulator (Homo sapiens, UniProt P13569, F508DEL). Briefly: Corrector activity at CFTR F508del mutant in human CFBE41o- cells coexpressing HS-YFP incubated for 25 mins by microplate reader based analysis. Format: cell-based. Put shortly:
as §4

The test system of data set [14] is Cystic fibrosis transmembrane conductance regulator (Homo sapiens), P13569 [F508del]. Nature of the data set: Corrector activity at CFTR F508del mutant in human CFBE41o- cells transfected with NT siRNA assessed as increase in CFTR mutant activity at 5 uM incubated for 24 hrs. Format: cell-based. Put shortly: as §3
Data set [15] has the same test system. Briefly: Corrector activity at CFTR F508del mutant in human CFBE41o- cells assessed as increase in CFTR mutant activity at 5 uM in presence of VX-661/VX-445 incubated for 24 hrs. Format: cell-based. A digest of the protocol: as §4
Data set [16] shares this test system. Briefly: Corrector activity at CFTR F508del mutant in human CFBE41o- cells transfected with RNF5 siRNA assessed as increase in CFTR mutant activity at 5 uM incubated for 24 hrs. Format: cell-based. A digest of the protocol:
as §3

Data set [17] shares this test system. Briefly: Corrector activity at CFTR F508del mutant in human CFBE41o- cells assessed as rescue of CFTR mutant at 10 uM incubated for 24 hrs in presence of VX-445 by Western blot analysis. Format: cell-based.
Data set [18] has the same test system. Briefly: Corrector activity at CFTR F508del mutant in human CFBE41o- cells assessed as decrease in accumulation of ubiquitylated CFTR at 10 uM incubated for 24 hrs in presence of VX-445 by Western blot analysis. Format: cell-based. A digest of the protocol:
as §2

Each structure is given as a SMILES string. Active and inactive are the calls of the source. Unless noted, the calls are words filed in the database; no cut-off is given here.

Sequence of Cystic fibrosis transmembrane conductance regulator (Homo sapiens), P13569 [F508del] (P13569 as listed by the source): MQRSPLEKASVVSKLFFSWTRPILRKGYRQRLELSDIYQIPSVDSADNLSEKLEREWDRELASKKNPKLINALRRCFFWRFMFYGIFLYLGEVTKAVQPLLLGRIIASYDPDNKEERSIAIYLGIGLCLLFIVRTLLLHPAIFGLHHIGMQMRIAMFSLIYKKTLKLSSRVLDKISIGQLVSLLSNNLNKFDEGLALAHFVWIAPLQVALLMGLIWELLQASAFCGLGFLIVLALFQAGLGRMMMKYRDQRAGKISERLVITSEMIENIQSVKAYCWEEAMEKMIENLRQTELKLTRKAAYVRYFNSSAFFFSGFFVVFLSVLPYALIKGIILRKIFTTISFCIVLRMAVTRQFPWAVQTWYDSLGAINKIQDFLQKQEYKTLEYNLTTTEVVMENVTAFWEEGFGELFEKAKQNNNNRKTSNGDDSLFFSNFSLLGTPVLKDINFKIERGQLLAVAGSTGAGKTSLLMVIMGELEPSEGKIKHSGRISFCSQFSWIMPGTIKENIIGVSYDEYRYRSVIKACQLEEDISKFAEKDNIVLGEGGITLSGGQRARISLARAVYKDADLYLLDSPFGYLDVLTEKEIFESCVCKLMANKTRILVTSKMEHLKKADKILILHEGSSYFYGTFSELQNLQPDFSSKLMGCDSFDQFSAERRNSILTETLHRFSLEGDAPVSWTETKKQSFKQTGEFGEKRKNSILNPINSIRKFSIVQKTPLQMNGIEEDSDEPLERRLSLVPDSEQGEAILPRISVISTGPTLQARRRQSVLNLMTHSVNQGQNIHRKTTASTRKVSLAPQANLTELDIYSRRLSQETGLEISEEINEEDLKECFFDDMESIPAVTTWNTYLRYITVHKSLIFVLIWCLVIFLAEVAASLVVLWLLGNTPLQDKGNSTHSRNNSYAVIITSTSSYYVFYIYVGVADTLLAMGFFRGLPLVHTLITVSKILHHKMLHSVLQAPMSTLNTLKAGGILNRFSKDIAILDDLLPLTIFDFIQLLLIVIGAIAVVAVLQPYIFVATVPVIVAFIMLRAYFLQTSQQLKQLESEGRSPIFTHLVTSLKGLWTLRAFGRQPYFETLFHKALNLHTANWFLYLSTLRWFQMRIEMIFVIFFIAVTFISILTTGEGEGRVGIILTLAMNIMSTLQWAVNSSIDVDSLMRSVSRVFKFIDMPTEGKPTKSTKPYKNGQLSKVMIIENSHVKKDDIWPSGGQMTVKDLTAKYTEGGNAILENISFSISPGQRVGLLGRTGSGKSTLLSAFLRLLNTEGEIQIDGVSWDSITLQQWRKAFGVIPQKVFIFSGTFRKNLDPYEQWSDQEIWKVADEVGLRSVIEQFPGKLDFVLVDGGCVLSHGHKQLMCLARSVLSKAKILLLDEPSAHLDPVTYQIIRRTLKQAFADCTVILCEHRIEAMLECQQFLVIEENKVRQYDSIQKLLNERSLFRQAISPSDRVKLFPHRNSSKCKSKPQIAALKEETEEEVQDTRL
Sequence of Cystic fibrosis transmembrane conductance regulator (P13569 as listed by the source): as above

Regarding `Cc1ns/c(=N\C(=N\c2ccccc2)c2ccccc2)n1Cc1ccc(F)cc1`, in the data set with CFBE41o- [1], the outcome was inactive. Besides, the Activity result in the data set on CFBE41o- [2] is “Non-Toxic”.
As for `Cc1ns/c(=N\C(=N\c2ccccc2)c2ccccc2)n1Cc1cccc(N(C)C)c1`, the Activity entry in the data set with CFBE41o- [2] is given as “Non-Toxic”.
Regarding `Cc1ns/c(=N\C(=N\c2ccccc2)c2ccccc2)n1-c1ccccc1`, the Activity entry in data set [3] is “Not Active”; in the data set with CFBE41o- [4], “Toxic”; with CFBE41o- [2] it was “Non-Toxic”. Besides, the outcome with CFBE41o- [1] was inactive.
For the molecule `C[C@@H]1COCCN1c1cc(=O)n2c(n1)N(Cc1cncc(Cl)c1)[C@H](C(F)(F)F)CC2`, the outcome in the data set with CFBE41o- [5] was inactive.
As for `Cc1ns/c(=N\c2ccccn2)n1Cc1ccccc1`, the Activity entry in [3] is “Not Active”.
As to `Cc1ccc(Cn2c(C)ns/c2=N\C(=N\c2ccccc2)c2ccccc2)cc1`, the Activity entry in the data set on CFBE41o- [2] was “Non-Toxic”.
Turning to `COc1cccc(Cn2c(C)ns/c2=N\C(=N\c2ccccc2)c2ccccc2)c1`, the Activity result in data set [3] is listed as “Not Active”; in the data set on CFBE41o- [2] it was “Non-Toxic”. The result in [6], in data set [7] and in data set [16] was inactive. For the same molecule, the result (in data set [8]; in [9]; in data set [10]; in [11]; in the data set on CFBE41o- [1]; in data set [12]) was Active. For the same molecule, the outcome in data set [14] and in data set [15] was Active. Moreover, the EC50 in data set [13] amounted to 1200 nM.
With `Cc1ns/c(=N\C(=N\c2ccccc2)c2ccccc2)n1Cc1ccccc1N`, the Activity entry in data set [3] is “Not Active”; in the data set with CFBE41o- [4] it was “Toxic”; in the data set on CFBE41o- [2] it was “Non-Toxic”.
Turning to `Cc1ns/c(=N\C(=N\c2ccccc2)c2ccccc2)n1Cc1ccccc1Cl`, the Activity result was “Toxic” with CFBE41o- [4] and “Non-Toxic” in the data set with CFBE41o- [2].
Turning to `CCOc1cccc(Cn2c(C)ns/c2=N\C(=N\c2ccccc2)c2ccccc2)c1`, the Activity result in the data set on CFBE41o- [2] is “Non-Toxic”.
On to `CNc1cccc(Cn2c(C)ns/c2=N\C(=N\c2ccccc2)c2ccccc2)c1`, for which, in the data set on CFBE41o- [1], the result was Active. Besides, in the data set with CFBE41o- [2], the Activity result was “Non-Toxic”.
As for `Cc1ns/c(=N\C(=N\c2ccccc2)c2ccccc2)n1Cc1cccc(F)c1`, the Activity entry with CFBE41o- [2] is on record as “Non-Toxic”.
On to `Cc1ns/c(=N\C(=N\c2ccccc2)c2ccccc2)n1Cc1cccc(O)c1`, for which the results for the Activity entry (in [3]; with CFBE41o- [4]; in the data set with CFBE41o- [2]) were “Not Active”, “Toxic” and “Non-Toxic”, respectively. Besides, in data set [13], a half-maximal effect (EC50) was put at 1600 nM.
For `CC(C)(CO)c1cc2cc(NC(=O)C3(c4ccc5c(c4)OC(F)(F)O5)CC3)c(F)cc2n1C[C@@H](O)CO`, the outcome in data set [17] and in [18] was Active.

Source of the values: ChEMBL document CHEMBL5346963, “Innovative Strategy toward Mutant CFTR Rescue in Cystic Fibrosis: Design and Synthesis of Thiadiazole Inhibitors of the E3 Ligase RNF5” (J Med Chem, 2023).
